Experimental data from ChEMBL document CHEMBL1135534, “Synthesis, cytotoxicity, and antiplasmodial and antitrypanosomal activity of new neocryptolepine derivatives” (J Med Chem, 2002).
Values belong to the compound of their own block, whether it stands above or below them. Activity calls are given as the source filed them. The rule behind the calls is not given here.

Assays:
Trypanosoma cruzi = experiment: Antitrypanosomal activity against Trypanosoma cruzi; format: functional, organism-based
Summary of the method: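 Primary mouse peritoneal macrophages seeded at 30 000 per well; after 24 h, about 10 000 trypomastigotes added per well with 2-fold drug dilutions. Incubated 4 days at 37 °C in 5% CO2/95% air. Cells MeOH-fixed and Giemsa-stained. Percent reduction of total parasite load (free trypomastigotes plus intracellular amastigotes) versus untreated cultures scored microscopically. IC50 in triplicate (mean ± SD).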

Trypanosoma brucei = experiment: Antitrypanosomal activity against Trypanosoma brucei.; format: functional, organism-based
Summary of the method: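 Bloodstream-form trypomastigotes grown in HMI-9 medium; 10 000 parasites per well exposed to a range of compound concentrations for 4 days. Multiplication read colorimetrically at 490 nm after MTT addition. Test compounds as hydrochloride salts; IC50 determined in triplicate (mean ± SD).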

MRC5 = experiment: Cytotoxicity against human diploid embryonic lung cell line MRC-5 using MTT assay; format: functional, cell-based
Summary of the method: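 Cells seeded at 5000 per well and washed after 24 h. 2-fold drug dilutions added in RPMI + 5% FCS, final DMSO below 0.5%. Incubated 7 days at 37 °C, 5% CO2/95% air. MTT read-out at 540 nm as percent reduction versus untreated controls. IC50 in triplicate (mean ± SD).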

Plasmodium falciparum [1] = experiment: Antiplasmodial activity against chloroquine-sensitive Plasmodium falciparum Ghana; format: functional, organism-based
Summary of the method: (§1)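 Asexual P. falciparum cultures at 1% parasitaemia and 2% haematocrit (W2 for line 1, Ghana for line 2) exposed to 2-fold serial dilutions of the HCl salt for 48 h at 37 °C under 93% N2/4% CO2/3% O2. Plates frozen at -20 °C to lyse cells. Parasite LDH read-out: APAD reduction coupled to NBT formazan at 650 nm. IC50 in triplicate, mean ± SD.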

[2] = biological target: T1, Histidine-rich protein PFHRP-II (Plasmodium falciparum) (UniProt P05227); experiment: Inhibition of beta-hematin formation; no inhibition; format: functional
T1 sequence (whole entry): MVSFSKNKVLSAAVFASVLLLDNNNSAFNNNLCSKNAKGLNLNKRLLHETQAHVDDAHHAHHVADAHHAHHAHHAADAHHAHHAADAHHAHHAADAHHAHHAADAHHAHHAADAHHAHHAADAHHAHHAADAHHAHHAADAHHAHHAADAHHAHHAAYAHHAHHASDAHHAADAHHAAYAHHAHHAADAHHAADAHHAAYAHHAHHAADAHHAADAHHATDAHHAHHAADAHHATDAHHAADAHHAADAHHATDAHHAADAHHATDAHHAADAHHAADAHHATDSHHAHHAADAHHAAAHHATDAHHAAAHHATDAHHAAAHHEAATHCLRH
Summary of the method: (§2)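 Hematin solutions received compound at 3 equiv relative to hemin before acidification. Incubated 40 min at 60 °C, then cooled and filtered; precipitate washed with water and dried. β-Hematin detected by FT-IR bands at 1660 and 1207 cm-1. Hemin without compound served as the formation control. Result is a qualitative yes/no call.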

Plasmodium falciparum [3] = experiment: Antiplasmodial activity against chloroquine-resistant Plasmodium falciparum W2; format: functional, organism-based; summary of the method: as §1
Nucleic Acid [4] = experiment: (§3) Inhibition of DNA interaction using DNA Methyl Green Assay.; format: nucleic-acid assay
Summary of the method: (§4)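 DNA–methyl green complex stirred 24 h at 37 °C in 0.05 M Tris-HCl pH 7.5 with 7.5 mM MgSO4. Compound dried in wells under vacuum, then complex solution added. Absorbance at 620 nm compared between start and 24 h. IC50 taken as the concentration giving 50% absorbance decrease (50% dye displacement).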

[5] = biological target: T1, Histidine-rich protein PFHRP-II (Plasmodium falciparum); experiment: Inhibition of beta-hematin formation; active; format: functional; summary of the method: as §2
[6] = Inhibition of beta-hematin formation; active
Nucleic Acid [7] = experiment: as §3; format: functional; summary of the method: as §4
Nucleic Acid [8] = experiment: as §3; format: nucleic-acid assay; conditions: concentration not given here; summary of the method: as §4

SMILES: Cn1c2nc3ccccc3c-2cc2c(Br)cccc21
IC50 (Trypanosoma cruzi): 15.7 µM
IC50 (Trypanosoma brucei): 16.7 µM
IC50 (MRC5): 16 µM
IC50 (Plasmodium falciparum [1]): > 32 µM
inhibition [2]: inactive
IC50 (Plasmodium falciparum [3]): > 32 µM
IC50 (Nucleic Acid [4]): > 600 µM

IC50 (Trypanosoma cruzi): > 32 µM
IC50 (Trypanosoma brucei): 16.7 µM
IC50 (Nucleic Acid [4]): > 500 µM
inhibition [5]: Active
SMILES: Cn1c2nc3ccccc3c-2cc2ccc(C(F)(F)F)cc21
IC50 (MRC5): 18 µM

SMILES: Clc1cc(Cl)c2[nH]c3nc4ccccc4c-3cc2c1
IC50 (Trypanosoma brucei): > 32 µM
IC50 (MRC5): > 32 µM
IC50 (Plasmodium falciparum [1]): > 32 µM
inhibition [6]: Active
IC50 (Nucleic Acid [7]): > 1000 µM
IC50 (Plasmodium falciparum [3]): > 32 µM

SMILES: COc1ccc2c(c1)cc1c3ccccc3nc-1n2C
IC50 (Trypanosoma cruzi): 1.7 µM
IC50 (Trypanosoma brucei): 0.3 µM
IC50 (MRC5): 4 µM
IC50 (Plasmodium falciparum [1]): 4.3 µM
inhibition [2]: No inhibition
IC50 (Plasmodium falciparum [3]): 4.7 µM
IC50 (Nucleic Acid [4]): 77.9 µM

SMILES: Cn1c2nc3ccc(C#N)cc3c-2cc2cc(Cl)ccc21
IC50 (Trypanosoma brucei): > 32 µM
IC50 (MRC5): > 32 µM
IC50 (Plasmodium falciparum [1]): > 32 µM
IC50 (Plasmodium falciparum [3]): > 32 µM

SMILES: Cn1c2nc3ccccc3c-2cc2cc(Cl)ccc21
IC50 (Trypanosoma cruzi): 12 µM
IC50 (Trypanosoma brucei): 1.3 µM
IC50 (MRC5): 16.5 µM
IC50 (Plasmodium falciparum [1]): 21 µM
inhibition [6]: Active
IC50 (Plasmodium falciparum [3]): 5 µM
IC50 (Nucleic Acid [4]): > 500 µM

SMILES: Cn1c2nc3ccccc3c-2cc2c(C(F)(F)F)cccc21
IC50 (Trypanosoma cruzi): 16.3 µM
IC50 (Trypanosoma brucei): > 32 µM
IC50 (MRC5): 16 µM
IC50 (Plasmodium falciparum [1]): > 32 µM
IC50 (Plasmodium falciparum [3]): > 32 µM
IC50 (Nucleic Acid [4]): > 400 µM

SMILES: COc1ccc2[nH]c3nc4ccccc4c-3cc2c1
IC50 (Trypanosoma brucei): > 32 µM
IC50 (MRC5): > 32 µM
IC50 (Plasmodium falciparum [1]): > 32 µM
IC50 (Plasmodium falciparum [3]): > 32 µM
IC50 (Nucleic Acid [4]): > 1000 µM
inhibition [5]: Active

SMILES: COc1cccc2c1cc1c3ccccc3nc-1n2C
IC50 (Trypanosoma cruzi): 4 µM
IC50 (Trypanosoma brucei): 1.3 µM
IC50 (MRC5): 5 µM
IC50 (Plasmodium falciparum [1]): 17.7 µM
inhibition [2]: No inhibition
IC50 (Plasmodium falciparum [3]): 12.3 µM
IC50 (Nucleic Acid [4]): > 1000 µM

SMILES: Cc1ccc2c(c1)cc1c3ccccc3nc-1n2C
IC50 (Trypanosoma brucei): 0.1 µM
IC50 (MRC5): 0.95 µM
IC50 (Plasmodium falciparum [1]): 2.7 µM
IC50 (Plasmodium falciparum [3]): 2.3 µM

SMILES: Cn1c2nc3ccccc3c-2cc2cc([N+](=O)[O-])ccc21
IC50 (Trypanosoma brucei): 0.7 µM
IC50 (MRC5): > 32 µM
IC50 (Plasmodium falciparum [1]): 29 µM
IC50 (Plasmodium falciparum [3]): > 32 µM
IC50 (Nucleic Acid [4]): > 1000 µM

SMILES: Cn1c2nc3ccc(C#N)cc3c-2cc2ccccc21
IC50 (Trypanosoma brucei): > 32 µM
IC50 (MRC5): > 32 µM
IC50 (Plasmodium falciparum [1]): > 32 µM
inhibition [6]: Active
IC50 (Plasmodium falciparum [3]): > 32 µM
IC50 (Nucleic Acid [4]): > 1000 µM

SMILES: Cn1c2nc3ccccc3c-2cc2cc(Br)ccc21
IC50 (Trypanosoma cruzi): > 32 µM
IC50 (Trypanosoma brucei): 1 µM
IC50 (MRC5): > 32 µM
IC50 (Plasmodium falciparum [1]): 6 µM
inhibition [6]: Active
IC50 (Plasmodium falciparum [3]): 4 µM
IC50 (Nucleic Acid [4]): > 400 µM

SMILES: CSc1ccc2c(c1)cc1c3ccccc3nc-1n2C
IC50 (Trypanosoma cruzi): 4 µM
IC50 (Trypanosoma brucei): 0.8 µM
IC50 (MRC5): 5 µM
IC50 (Plasmodium falciparum [1]): 4 µM
inhibition [6]: Active
IC50 (Plasmodium falciparum [3]): 3.7 µM
IC50 (Nucleic Acid [4]): > 600 µM

SMILES: C[n+]1c2ccccc2cc2[n-]c3ccccc3c21 [CRYPTOLEPINE]
IC50 (Trypanosoma brucei): 3 µM
IC50 (MRC5): 1.5 µM
IC50 (Plasmodium falciparum [1]): 2.3 µM
inhibition [6]: Active
IC50 (Plasmodium falciparum [3]): 2 µM
IC50 (Nucleic Acid [4]): 65.7 µM

SMILES: Cn1c2nc3ccc(C#N)cc3c-2cc2cc(C(F)(F)F)ccc21
IC50 (Trypanosoma cruzi): > 32 µM
IC50 (Trypanosoma brucei): > 32 µM
IC50 (MRC5): > 32 µM
IC50 (Plasmodium falciparum [1]): 14 µM
IC50 (Plasmodium falciparum [3]): 6.7 µM
IC50 (Nucleic Acid [4]): > 200 µM

SMILES: Fc1ccc2[nH]c3nc4ccccc4c-3cc2c1
IC50 (Trypanosoma cruzi): > 32 µM
IC50 (Trypanosoma brucei): > 32 µM
IC50 (MRC5): > 32 µM
IC50 (Plasmodium falciparum [1]): > 32 µM
inhibition [2]: No inhibition
IC50 (Plasmodium falciparum [3]): > 32 µM
IC50 (Nucleic Acid [4]): > 1000 µM

SMILES: Cn1c2nc3ccccc3c-2cc2ccccc21 [NEOCRYPTOLEPINE]
IC50 (Trypanosoma cruzi): 4 µM
IC50 (Trypanosoma brucei): 4 µM
IC50 (MRC5): 11 µM
IC50 (Plasmodium falciparum [1]): 27.3 µM
inhibition [6]: Active
IC50 (Plasmodium falciparum [3]): 14 µM
IC50 (Nucleic Acid [4]): 92.8 µM

SMILES: Clc1ccc2[nH]c3nc4ccccc4c-3cc2c1
IC50 (Trypanosoma cruzi): > 32 µM
IC50 (Trypanosoma brucei): > 32 µM
IC50 (MRC5): > 32 µM
IC50 (Plasmodium falciparum [1]): > 32 µM
inhibition [6]: Active
IC50 (Plasmodium falciparum [3]): > 32 µM
IC50 (Nucleic Acid [4]): > 1000 µM

IC50 (Trypanosoma cruzi): 17 µM
IC50 (Trypanosoma brucei): 9.3 µM
IC50 (Nucleic Acid [4]): > 700 µM
inhibition [5]: Active
SMILES: Cn1c2nc3ccccc3c-2cc2ccc(Cl)cc21
IC50 (MRC5): 15.5 µM

SMILES: Cn1c2nc3ccccc3c-2cc2cc(F)ccc21
IC50 (Trypanosoma cruzi): 6 µM
IC50 (Trypanosoma brucei): 14.3 µM
IC50 (MRC5): 15 µM
IC50 (Plasmodium falciparum [1]): 19.3 µM
inhibition [6]: Active
IC50 (Plasmodium falciparum [3]): 4.7 µM
IC50 (Nucleic Acid [4]): > 500 µM

SMILES: Cn1c2nc3ccc(C#N)cc3c-2cc2cc(F)ccc21
IC50 (Trypanosoma cruzi): > 32 µM
IC50 (Trypanosoma brucei): 4 µM
IC50 (MRC5): 11 µM
IC50 (Plasmodium falciparum [1]): 16.3 µM
inhibition [6]: Active
IC50 (Plasmodium falciparum [3]): 14.7 µM
IC50 (Nucleic Acid [4]): > 600 µM

IC50 (Trypanosoma cruzi): 1 µM
IC50 (Trypanosoma brucei): 0.4 µM
inhibition (Nucleic Acid [8]): 37%
inhibition [2]: No inhibition
IC50 (Nucleic Acid [4]): 150 µM
SMILES: COc1ccc2cc3c4ccccc4nc-3n(C)c2c1
IC50 (MRC5): 3.5 µM

SMILES: COc1ccc2c(c1)cc1c3cc(C#N)ccc3nc-1n2C
IC50 (Trypanosoma cruzi): 1 µM
IC50 (Trypanosoma brucei): 1 µM
IC50 (MRC5): > 32 µM
IC50 (Plasmodium falciparum [1]): 28.3 µM
inhibition [2]: No inhibition
IC50 (Plasmodium falciparum [3]): 17 µM
IC50 (Nucleic Acid [4]): > 500 µM

SMILES: Cn1c2nc3ccccc3c-2cc2cc(C#N)ccc21
IC50 (Trypanosoma cruzi): 16.3 µM
IC50 (Trypanosoma brucei): 4 µM
IC50 (MRC5): 16 µM
IC50 (Plasmodium falciparum [1]): 17 µM
IC50 (Plasmodium falciparum [3]): 15.3 µM
IC50 (Nucleic Acid [4]): > 600 µM

IC50 (Trypanosoma cruzi): > 32 µM
IC50 (Trypanosoma brucei): 27.3 µM
IC50 (Nucleic Acid [4]): > 600 µM
inhibition [5]: Active
SMILES: Cn1c2nc3ccccc3c-2cc2ccc(Br)cc21
IC50 (MRC5): 18.5 µM

SMILES: Cn1c2nc3ccccc3c-2cc2cc(I)ccc21
IC50 (Trypanosoma cruzi): 18.3 µM
IC50 (Trypanosoma brucei): 1 µM
IC50 (MRC5): 16 µM
IC50 (Plasmodium falciparum [1]): 17.7 µM
inhibition [6]: Active
IC50 (Plasmodium falciparum [3]): 6.3 µM
IC50 (Nucleic Acid [4]): > 400 µM
